Laboratory results taken from ChEMBL document CHEMBL1122055, “DL-threo-beta-Fluoroaspartate and DL-threo-beta-fluoroasparagine: selective cytotoxic agents for mammalian cells in culture” (J Med Chem, 1982).
“And” between values parts separate entries of the source, which are not always exact repeats. Equal values may be shown once.

Key:
[1] = Distribution of radioactivity derived form [C14]-labeled compound taken up by 7800C1 cells; total uptake; format: ADME
Summary of the method: (§1)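 7800C₁ cells in 100-mm dishes in MEM⁺; on day 4 medium renewed, and 6 h later ¹⁴C-labeled amino acid added to duplicate dishes for 12 h. Washed cells fractionated with 10% trichloroacetic acid (3 h, 0 °C) into acid-soluble material, then hot 5% acid (82 °C, 30 min) to release nucleic acid, leaving a protein pellet on glass-fiber filter. Scintillation counting; nmol/10⁶ cells, mean of duplicates.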

[2] = Percent recovery form [C14]-labeled compound taken up by 7800C1 cells; format: ADME; settings: rat; summary of the method: as §1
[3] = tested on: GH4-C1; assay: Compound was tested for its uptake by the GH4C1 cells; format: functional, Rattus norvegicus
Summary of the method: (§2)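 Cells plated in 100-mm dishes in F 10⁺; on day 4 medium replaced with fresh F 10⁺, and 3 h later ¹⁴C-labeled amino acid added to duplicate dishes. 6 h incubation, then monolayer washed in cold 0.9% NaCl, cells scraped off, and radioactivity counted by liquid scintillation. Uptake expressed as nmol/10⁶ cells from cell counts on untreated dishes; mean of duplicates.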

[4] = tested on: MH1C1; assay: Compound was tested for its uptake by the MH1C1 cells; format: functional; summary of the method: as §2
[5] = tested on: Jensen sarcoma; assay: Compound was tested for its uptake by the Jensen sarcoma cells; format: functional, Rattus norvegicus; summary of the method: as §2
[6] = tested on: H4 (Rattus norvegicus); assay: Compound was tested for its uptake by the H4 cells
[7] = tested on: 7800C1 (Rattus norvegicus); assay: Compound was tested for its uptake by the 7800C1 cells
[8] = tested on: H4 (Rattus norvegicus); assay: Tested for its reversal effect on growth of H4 cells at 133 ug/mL concentrations of L-aspargine and DL-threo-beta-fluoroaspartate
[9] = tested on: H4 (Rattus norvegicus); assay: Tested for its reversal effect on growth of H4 cells at 330 ug/mL concentrations of L-aspargine and DL-threo-beta-fluoroaspartate
[10] = tested on: H4; assay: Tested for its reversal effect on growth of H4 cells at 133+5 ug/mL concentrations of L-aspargine and DL-threo-beta-fluoroaspartate; format: functional
Summary of the method: (§3)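 Rat hepatoma H4 cells seeded at 1.4×10^4 per 35-mm dish in MEM+. On day 4, fresh MEM+ was added, with treatments including L-aspartate or L-asparagine. Exposure 66 h, then total cell protein per dish measured by Lowry. Results expressed as % of untreated control protein, mean of duplicate dishes.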

[11] = tested on: H4; assay: Tested for its reversal effect on growth of H4 cells at 330+5 ug/mL concentrations of L-aspargine and DL-threo-beta-fluoroaspartate; format: functional
Summary of the method: (§4)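 H4 hepatoma cells seeded at 8×10^3 per 35-mm dish in F 10+ medium. On day 4, the medium was renewed and treatments started, including L-aspartate or L-asparagine. Incubation 72 h, then Lowry total cell protein per dish. Results reported as % of untreated control, mean of duplicate dishes.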

[12] = tested on: H4; assay: Tested for its reversal effect on growth of H4 cells at 330 + 5 ug/mL concentrations of L-aspargine and DL-threo-beta-fluoroaspartate; format: functional; summary of the method: as §4
[13] = tested on: H4; assay: Tested for its reversal effect on growth of H4 cells at 133 + 5 ug/mL concentrations of L-aspargine and DL-threo-beta-fluoroaspartate; format: functional; summary of the method: as §3
[14] = tested on: 7800C1 cell line; assay: Tested for its cytotoxic effect on the growth of the cell strain 7800C1 (1 x 10e 4 (MEM)) at 2 ug/mL dose; format: functional, Rattus norvegicus
Summary of the method: (§5)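 Cells plated in 35-mm dishes at the stated density and medium (F 10+: Ham's F10 + 15% horse serum + 2.5% fetal calf serum; MEM+: Eagle's MEM + 5% horse + 5% fetal calf serum), grown 3 days. All strains then switched to F 10+ before treatment and incubated 4 days. Growth read as total cell protein per dish (Lowry, bovine albumin standard). Single determinations; experiment repeated twice.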

[15] = tested on: 7800C1 cell line; assay: Tested for its cytotoxic effect on the growth of the cell strain 7800C1 (1 x 10e 4 (MEM)) at 20 ug/mL dose; format: functional, Rattus norvegicus; summary of the method: as §5
[16] = tested on: 7800C1 cell line; assay: Tested for its cytotoxic effect on the growth of the cell strain 7800C1 (1 x 10e 4 (MEM)) at 5 ug/mL dose; format: functional, Rattus norvegicus; summary of the method: as §5
[17] = tested on: 7800C1 cell line; assay: Tested for its cytotoxic effect on the growth of the cell strain 7800C1 (1 x 10e 4 (MEM)) at 10 ug/mL dose; format: functional, Rattus norvegicus; summary of the method: as §5
[18] = tested on: GH4-C1; assay: Tested for its cytotoxic effect on the growth of the cell strain GH4C1 (8 x 10e 4 (F 10+)) at 10 ug/mL dose; format: functional, Rattus norvegicus; summary of the method: as §5
[19] = tested on: GH3; assay: Tested for its cytotoxic effect on the growth of the cell strain GH3 (2 x 10e 4 (F 10+)) at 10 ug/mL dose; format: functional, Rattus norvegicus; summary of the method: as §5
[20] = tested on: GH3; assay: Tested for its cytotoxic effect on the growth of the cell strain GH3 (2 x 10e 4 (F 10+)) at 2 ug/mL dose; format: functional, Rattus norvegicus; summary of the method: as §5
[21] = tested on: GH3; assay: Tested for its cytotoxic effect on the growth of the cell strain GH3 (2 x 10e 4 (F 10+)) at 5 ug/mL dose; format: functional, Rattus norvegicus; summary of the method: as §5
[22] = tested on: GH3; assay: Tested for its cytotoxic effect on the growth of the cell strain GH3 (2 x 10e 4 (F 10+)) at 75 ug/mL dose; format: functional, Rattus norvegicus; summary of the method: as §5
[23] = tested on: GH4-C1; assay: Tested for its cytotoxic effect on the growth of the cell strain GH4C1 (8 x 10e 4 (F 10+)) at 2 ug/mL dose; format: functional, Rattus norvegicus; summary of the method: as §5
[24] = tested on: GH4-C1; assay: Tested for its cytotoxic effect on the growth of the cell strain GH4C1 (8 x 10e 4 (F 10+)) at 20 ug/mL dose; format: functional, Rattus norvegicus; summary of the method: as §5
[25] = tested on: GH4-C1; assay: Tested for its cytotoxic effect on the growth of the cell strain GH4C1 (8 x 10e 4 (F 10+)) at 5 ug/mL dose; format: functional, Rattus norvegicus; summary of the method: as §5
[26] = tested on: GH4-C1; assay: Tested for its cytotoxic effect on the growth of the cell strain GH4C1 (8 x 10e 4 (F 10+)) at 75 ug/mL dose; format: functional, Rattus norvegicus; summary of the method: as §5
[27] = tested on: H4; assay: Tested for its cytotoxic effect on the growth of the cell strain H4 (8 x 10e 3 (MEM)) at 10 ug/mL dose; format: functional; summary of the method: as §5
[28] = tested on: H4; assay: Tested for its cytotoxic effect on the growth of the cell strain H4 (8 x 10e 3 (MEM)) at 2 ug/mL dose; format: functional; summary of the method: as §5
[29] = tested on: H4; assay: Tested for its cytotoxic effect on the growth of the cell strain H4 (8 x 10e 3 (MEM)) at 5 ug/mL dose; format: functional; summary of the method: as §5
[30] = tested on: H4; assay: Tested for its cytotoxic effect on the growth of the cell strain H4 (8 x 10e 3 (MEM)) at 75 ug/mL dose; format: functional; summary of the method: as §5
[31] = tested on: H4; assay: Tested for its reversal effect on growth of H4 cells at 5 ug/mL concentrations of L-aspargine and DL-threo-beta-fluoroaspartate; format: functional
[32] = tested on: MH1C1; assay: Tested for its cytotoxic effect on the growth of the cell strain MH1C1 (1 x 10e 4 (F 10+)) at 10 ug/mL dose; format: functional; summary of the method: as §5
[33] = tested on: MH1C1; assay: Tested for its cytotoxic effect on the growth of the cell strain MH1C1 (1 x 10e 4 (F 10+)) at 2 ug/mL dose; format: functional; summary of the method: as §5
[34] = tested on: MH1C1; assay: Tested for its cytotoxic effect on the growth of the cell strain MH1C1 (1 x 10e 4 (F 10+)) at 20 ug/mL dose; format: functional; summary of the method: as §5
[35] = tested on: MH1C1; assay: Tested for its cytotoxic effect on the growth of the cell strain MH1C1 (1 x 10e 4 (F 10+)) at 5 ug/mL dose; format: functional; summary of the method: as §5
[36] = tested on: MH1C1; assay: Tested for its cytotoxic effect on the growth of the cell strain MH1C1 (1 x 10e 4 (F 10+)) at 75 ug/mL dose; format: functional; summary of the method: as §5
[37] = tested on: R5; assay: Tested for its cytotoxic effect on the growth of the cell strain R5 (1 x 10e 3 (F 10+)) at 10 ug/mL dose; format: functional; summary of the method: as §5
[38] = tested on: R5; assay: Tested for its cytotoxic effect on the growth of the cell strain R5 (1 x 10e 3 (F 10+)) at 2 ug/mL dose; format: functional; summary of the method: as §5
[39] = tested on: R5; assay: Tested for its cytotoxic effect on the growth of the cell strain R5 (1 x 10e 3 (F 10+)) at 20 ug/mL dose; format: functional; summary of the method: as §5
[40] = tested on: R5; assay: Tested for its cytotoxic effect on the growth of the cell strain R5 (1 x 10e 3 (F 10+)) at 5 ug/mL dose; format: functional; summary of the method: as §5
[41] = tested on: R5; assay: Tested for its cytotoxic effect on the growth of the cell strain R5 (1 x 10e 3 (F 10+)) at 75 ug/mL dose; format: functional; summary of the method: as §5
[42] = tested on: H4; assay: Tested for its cytotoxic effect on the growth of the cell strain H4 (8 x 10e 3 (MEM)) at 20 ug/mL dose; format: functional; summary of the method: as §5
[43] = tested on: 7800C1 cell line; assay: Tested for its cytotoxic effect on the growth of the cell strain 7800C1 (1 x 10e 4 (MEM)) at 75 ug/mL dose; format: functional, Rattus norvegicus; summary of the method: as §5
[44] = tested on: GH3; assay: Tested for its cytotoxic effect on the growth of the cell strain GH3 (2 x 10e 4 (F 10+)) at 20 ug/mL dose; format: functional, Rattus norvegicus; summary of the method: as §5

## N[C@@H](CC(=O)O)C(=O)O [ASPARTIC ACID]
[1]
  Activity: 21 nM (10e6*cells)-1
[2]
  Recovery: 83%
[3]
  Activity: 1.1 nM (10e6*cells)-1
[4]
  Activity: 0.5 nM (10e6*cells)-1
[5]
  Activity: 0.4 nM (10e6*cells)-1
[6]
  Activity: 23.4 nM (10e6*cells)-1
[7]
  Activity: 13.2 nM (10e6*cells)-1
[8]
  Cell protein in untreated control: 115%
[9]
  Cell protein in untreated control: 77%

## NC(C(=O)O)C(F)C(=O)O.N[C@@H](CC(=O)O)C(=O)O (mixture of isomers)
[10]
  Cell protein in untreated control: 79%
[11]
  Cell protein in untreated control: 78%

## NC(=O)C[C@H](N)C(=O)O.NC(C(=O)O)C(F)C(=O)O (racemic)
[12]
  Cell protein in untreated control: 17%
[13]
  Cell protein in untreated control: 0%

## NC(C(=O)O)C(F)C(=O)O (racemic)
[14]
  Cell protein: 10 ug dish-1
[15]
  Cell protein: 6 ug dish-1
[16]
  Cell protein: 9 ug dish-1
[17]
  Cell protein: 249 ug dish-1
[18]
  Cell protein: 126 ug dish-1
[19]
  Cell protein: 104 ug dish-1
[20]
  Cell protein: 69 ug dish-1
[21]
  Cell protein: 23 ug dish-1
[22]
  Cell protein: 61 ug dish-1
[23]
  Cell protein: 96 ug dish-1
[24]
  Cell protein: 36 ug dish-1
[25]
  Cell protein: 98 ug dish-1
[26]
  Cell protein: 126 ug dish-1
[27]
  Cell protein: 150 ug dish-1
[28]
  Cell protein: 114 ug dish-1
[29]
  Cell protein: 9 ug dish-1
[30]
  Cell protein: 156 ug dish-1
[31]
  Cell protein in untreated control: 0% and 5%
[32]
  Cell protein: 159 ug dish-1
[33]
  Cell protein: 154 ug dish-1
[34]
  Cell protein: 140 ug dish-1
[35]
  Cell protein: 167 ug dish-1
[36]
  Cell protein: 149 ug dish-1
[37]
  Cell protein: 122 ug dish-1
[38]
  Cell protein: 128 ug dish-1
[39]
  Cell protein: 50 ug dish-1
[40]
  Cell protein: 98 ug dish-1
[41]
  Cell protein: 90 ug dish-1
[42]
  Cell protein: 4 ug dish-1
[43]
  Cell protein: 229 ug dish-1
[44]
  Cell protein: 22 ug dish-1
